Measured values published in ChEMBL document CHEMBL4138195, “Discovery of novel propargylamine-modified 4-aminoalkyl imidazole substituted pyrimidinylthiourea derivatives as multifunctional agents for the treatment of Alzheimer's disease” (Eur J Med Chem, 2018).
pIC50: −log10 of the molar value. Calls of active or inactive are those of the source. The calls are words filed in the database; no cut-off is given here.

Tests used:
[1] = Inhibition of Cu2+-induced amyloid beta (1 to 42 residues) (unknown origin) aggregation assessed as reduction in amyloid beta fibril load at 50 uM after 24 hrs by phosphotungstic acid staining-based transmission electron microscopic method
Summary of the method: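 Aβ1-42 (25 µM) ± CuCl2 (25 µM) ± compound (50 µM) in HEPES/NaCl pH 6.6, incubated 24 h at 37 °C. Aliquots placed on carbon-coated copper grids for 30 min, stained 20 s with 2% phosphotungstic acid, imaged by TEM. Clioquinol as comparator.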

[2] = Inhibition of Cu2+-mediated amyloid beta (1 to 42) peptide-induced cytotoxicity in E17 Sprague-Dawley rat primary cortical neurons assessed as neuroprotective activity by measuring increase in cell viability at 1 uM after 24 hrs by MTT assay
Summary of the method: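 Rat E17 primary cortical neurons after 9 days in culture. Aβ1-42 samples, prepared as for the dot blot (± Cu2+, ± compound), added to the cultures at 1 µM for 24 h. Viability by MTT, normalized to the vehicle group. EGCG and clioquinol as positive controls.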

in vitro [3] = conditions: PAMPA
in vitro [4] = conditions: PAMPA, pH 7.4
[5] = molecular target: Butyrylcholinesterase (Rattus norvegicus) (UniProt Q9JKC1); experiment: Inhibition of BuChE in rat serum at 40 uM using butyrylthiocholine iodide as substrate after 20 mins by Ellman's method
Acetylcholinesterase = molecular target: T1, Acetylcholinesterase (Rattus norvegicus, UniProt P37136); experiment: Inhibition of AChE in rat cortex homogenate using acetylthiocholine iodide as substrate after 20 mins by Ellman's method
T1 sequence (P37136 whole entry): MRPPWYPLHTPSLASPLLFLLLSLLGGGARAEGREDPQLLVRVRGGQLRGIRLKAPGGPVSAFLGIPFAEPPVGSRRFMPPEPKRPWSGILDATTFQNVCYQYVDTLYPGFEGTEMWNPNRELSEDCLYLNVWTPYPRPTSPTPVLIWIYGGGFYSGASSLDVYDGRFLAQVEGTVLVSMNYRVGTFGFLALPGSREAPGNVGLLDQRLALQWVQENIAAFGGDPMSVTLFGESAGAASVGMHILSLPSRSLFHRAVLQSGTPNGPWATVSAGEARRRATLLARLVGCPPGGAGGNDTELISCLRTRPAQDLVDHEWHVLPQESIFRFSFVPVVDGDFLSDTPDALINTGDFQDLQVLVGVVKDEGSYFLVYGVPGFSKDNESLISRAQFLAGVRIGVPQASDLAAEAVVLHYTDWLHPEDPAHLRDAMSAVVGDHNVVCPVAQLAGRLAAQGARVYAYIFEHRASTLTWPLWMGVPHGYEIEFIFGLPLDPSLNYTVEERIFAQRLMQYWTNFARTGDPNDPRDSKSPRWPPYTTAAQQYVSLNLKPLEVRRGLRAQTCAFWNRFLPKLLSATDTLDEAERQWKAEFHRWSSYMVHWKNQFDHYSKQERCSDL

Butyrylcholinesterase = Butyrylcholinesterase (Rattus norvegicus, UniProt Q9JKC1); experiment: Inhibition of BuChE in rat serum using butyrylthiocholine iodide as substrate after 20 mins by Ellman's method
Rattus norvegicus = species: Rattus norvegicus; experiment: Selectivity index, ratio of IC50 for BuChE in rat serum to IC50 for AChE in rat cortex homogenate; assay type: tissue-based
[6] = molecular target: T2, Amine oxidase [flavin-containing] A (Homo sapiens, UniProt P21397); experiment: Inhibition of recombinant human MAOA using p-tyramine as substrate preincubated for 15 mins followed by substrate addition measured after 15 mins by Amplex red reagent based fluorescence assay
T2 sequence (P21397 whole entry): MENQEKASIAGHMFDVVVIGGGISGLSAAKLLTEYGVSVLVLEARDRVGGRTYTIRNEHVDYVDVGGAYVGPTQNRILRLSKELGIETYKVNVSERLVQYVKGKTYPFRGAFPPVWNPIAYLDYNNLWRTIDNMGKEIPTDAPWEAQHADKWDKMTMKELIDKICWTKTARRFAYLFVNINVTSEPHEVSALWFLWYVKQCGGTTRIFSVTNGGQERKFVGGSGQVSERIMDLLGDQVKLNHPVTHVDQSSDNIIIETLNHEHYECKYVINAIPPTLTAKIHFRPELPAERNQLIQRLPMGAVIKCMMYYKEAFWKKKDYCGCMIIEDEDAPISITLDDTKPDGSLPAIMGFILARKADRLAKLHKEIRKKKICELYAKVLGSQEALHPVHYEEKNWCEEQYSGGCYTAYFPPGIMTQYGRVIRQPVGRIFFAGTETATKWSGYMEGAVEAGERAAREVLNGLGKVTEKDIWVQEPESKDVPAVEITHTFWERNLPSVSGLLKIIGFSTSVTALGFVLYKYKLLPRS

[7] = molecular target: T2, Amine oxidase [flavin-containing] A; experiment: Inhibition of recombinant human MAOA at 50 uM using p-tyramine as substrate preincubated for 15 mins followed by substrate addition measured after 15 mins by Amplex red reagent based fluorescence assay; conditions: 0.25 h
Summary of the method: (§1)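 Recombinant human MAO-A (12.5 µg/mL) or MAO-B (75 µg/mL) preincubated 15 min at 37 °C with compound (diluted from 10 mM DMSO stock in 50 mM KH2PO4, pH 7.4). Amplex Red working solution added: 2 mM p-tyramine (MAO-A) or benzylamine (MAO-B), 2 U/mL HRP. After 15 min at 37 °C, fluorescence read (ex 545/em 590), background from enzyme-free wells subtracted.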

[8] = molecular target: T3, Amine oxidase [flavin-containing] B (Homo sapiens, UniProt P27338)
T3 sequence (P27338 whole entry): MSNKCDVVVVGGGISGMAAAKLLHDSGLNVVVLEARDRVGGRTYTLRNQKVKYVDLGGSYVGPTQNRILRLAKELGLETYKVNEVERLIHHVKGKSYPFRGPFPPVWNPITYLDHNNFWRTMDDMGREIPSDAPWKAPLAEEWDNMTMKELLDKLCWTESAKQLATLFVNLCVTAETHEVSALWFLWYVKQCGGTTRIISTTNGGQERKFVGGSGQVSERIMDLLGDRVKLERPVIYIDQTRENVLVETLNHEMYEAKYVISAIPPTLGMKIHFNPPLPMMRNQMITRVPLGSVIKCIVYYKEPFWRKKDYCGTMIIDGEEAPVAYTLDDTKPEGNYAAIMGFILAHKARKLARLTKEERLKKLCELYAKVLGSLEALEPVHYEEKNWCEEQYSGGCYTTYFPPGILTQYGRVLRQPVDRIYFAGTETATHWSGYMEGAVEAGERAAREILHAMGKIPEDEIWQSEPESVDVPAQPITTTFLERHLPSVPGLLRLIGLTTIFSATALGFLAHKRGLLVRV

[9] = molecular target: T3, Amine oxidase [flavin-containing] B; experiment: Inhibition of recombinant human MAOB at 50 uM using benzylamine as substrate preincubated for 15 mins followed by substrate addition measured after 15 mins by Amplex red reagent based fluorescence assay; conditions: 0.25 h
[10] = Antioxidant activity assessed as trolox equivalent of AAPH radical scavenging activity preincubated for 10 mins followed by AAPH addition measured every 2 mins for 180 mins by ORAC-FL assay; assay type: functional
Summary of the method: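 Compound at 20 µM (diluted from 10 mM DMSO stock in 75 mM phosphate, pH 7.4) with fluorescein (0.117 µM diluted) for 10 min at 37 °C, then AAPH (40 mM solution) added. Fluorescence (ex 485/em 535) read every 2 min for 180 min. […] Triplicate wells, ≥3 runs.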

Homo sapiens = species: Homo sapiens; experiment: Selectivity index, ratio of IC50 for recombinant human MAOA to IC50 for recombinant human MAOB; summary of the method: as §1
Cortical neurone = experiment: Cytotoxicity against E17 Sprague-Dawley rat primary cortical neurons at 10 to 30 uM after 24 hrs by MTT assay; assay type: cell-based

Sequence of Butyrylcholinesterase (Rattus norvegicus) (Q9JKC1 as listed by the source): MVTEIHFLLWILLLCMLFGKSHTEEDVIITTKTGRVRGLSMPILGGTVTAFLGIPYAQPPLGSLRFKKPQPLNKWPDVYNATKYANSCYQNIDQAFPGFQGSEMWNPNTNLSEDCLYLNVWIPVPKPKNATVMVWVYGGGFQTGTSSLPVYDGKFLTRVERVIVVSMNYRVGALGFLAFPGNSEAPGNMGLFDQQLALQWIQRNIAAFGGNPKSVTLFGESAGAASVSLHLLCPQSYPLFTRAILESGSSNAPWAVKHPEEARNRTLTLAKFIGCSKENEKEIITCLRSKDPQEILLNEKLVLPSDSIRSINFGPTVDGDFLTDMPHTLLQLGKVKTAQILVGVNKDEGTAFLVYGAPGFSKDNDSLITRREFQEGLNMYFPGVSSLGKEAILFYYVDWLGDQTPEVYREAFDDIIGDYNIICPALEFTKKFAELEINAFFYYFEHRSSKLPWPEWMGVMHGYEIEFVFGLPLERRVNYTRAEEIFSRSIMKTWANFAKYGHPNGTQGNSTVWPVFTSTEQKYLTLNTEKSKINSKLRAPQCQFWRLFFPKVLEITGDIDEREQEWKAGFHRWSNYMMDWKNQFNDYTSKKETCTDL
Sequence of Butyrylcholinesterase (Q9JKC1 whole entry): as the sequence (Q9JKC1 as listed by the source) above

inhibition [1] | Papp at 18 h, 25 ug/ml (in vitro [4]) | Structure (SMILES) | Activity [2] | Papp at 12 h, 100 ug/ml (in vitro [3]) | inhibition [5] | pIC50 (Acetylcholinesterase) | pIC50 (Butyrylcholinesterase) | Ratio IC50 (Rattus norvegicus) | pIC50 [6] | inhibition at 50 µM [7] | pIC50 [8] | inhibition at 50 µM [9] | Activity (umolequiv/umol) [10] | Ratio IC50 (Homo sapiens) | Activity (Cortical neurone)
Active |  | Oc1c(I)cc(Cl)c2cccnc12 | Active |  |  |  |  |  |  |  |  |  |  |  | 
 | 11 ×10⁻⁶ cm/s | COc1ccc(CCN2CCC(Nc3nc4ccccc4n3Cc3ccc(F)cc3)CC2)cc1 [ASTEMIZOLE] |  | 8.48 ×10⁻⁶ cm/s |  |  |  |  |  |  |  |  |  |  | 
 |  | C#CCN(CC#C)Cc1cn(-c2cc(NC(=S)NCC)ncn2)cn1 |  |  | 4.97% | 6.14 | < 4.40 | > 56 | < 4.30 | 15.5% | < 4.30 | 42.1% | 0.585 |  | 
 |  | C#CCNCc1cn(-c2cc(NC(=S)NCC)ncn2)cn1 |  | 2.78 ×10⁻⁶ cm/s | 15.2% | 6.45 | < 4.40 | > 113 | 5.36 |  | 5.28 |  | 1.18 | 0.826 | 
 |  | C#CCN(CC)CCc1cn(-c2cc(NC(=S)NCC)ncn2)cn1 |  |  | 2.44% | 5.87 | < 4.40 | > 30 | < 4.30 | 13% | < 4.30 | 49.4% |  |  | 
 |  | C#CCN(Cc1cn(-c2cc(NC(=S)NCC)ncn2)cn1)C(C)=O |  |  | 5.15% | 6.29 | < 4.40 | > 78 | < 4.30 | 4.83% | < 4.30 | 1.17% | 1.17 |  | 
 |  | C#CCN(C)CCCc1cn(-c2cc(NC(=S)NCC)ncn2)cn1 |  |  | 6.7% | 6.34 | < 4.40 |  | < 4.30 | 63.8% | 5.49 |  | 0.447 |  | 
 |  | C#CCN(C)CCc1cn(-c2cc(NC(=S)NCC)ncn2)cn1 |  | 3.33 ×10⁻⁶ cm/s | 8.91% | 6.41 | < 4.40 | > 102 | 5.05 |  | 4.91 |  | 1.24 | 0.724 | 
 |  | C#CCNCCCc1cn(-c2cc(NC(=S)NCC)ncn2)cn1 |  | 3.26 ×10⁻⁶ cm/s | 12.7% | 6.42 | < 4.40 | > 105 | < 4.30 | 31.4% | < 4.30 | 36.6% | 0.186 |  | 
 |  | C#CCN(CCC)Cc1cn(-c2cc(NC(=S)NCC)ncn2)cn1 |  |  | 7.75% | 6.31 | < 4.40 | > 83 | < 4.30 | 1.76% | < 4.30 | 24.3% | 0.448 |  | 
 |  | C#CCN(CC#N)Cc1cn(-c2cc(NC(=S)NCC)ncn2)cn1 |  |  | 5.48% | 6.15 | < 4.40 | > 57 | < 4.30 | 2.01% | < 4.30 | 15.3% | 0.494 |  | 
 |  | C#CCN(CCCC)Cc1cn(-c2cc(NC(=S)NCC)ncn2)cn1 |  |  | 13.4% | 6.17 | < 4.40 | > 59 | < 4.30 | 2.43% | < 4.30 | 20.1% | 0.238 |  | 
 |  | C#CCN(CC#N)CCc1cn(-c2cc(NC(=S)NCC)ncn2)cn1 |  |  | 3.02% | 6.22 | < 4.40 | > 67 | < 4.30 | 13.9% | < 4.30 | 24.9% | 0.556 |  | 
 |  | C#CCN(CC)Cc1cn(-c2cc(NC(=S)NCC)ncn2)cn1 |  |  | 10.5% | 6.32 | < 4.40 | > 83 | < 4.30 | 6.71% | < 4.30 | 35.1% | 1.38 |  | 
 |  | COc1cc2c(cc1OC)C(=O)C(CC1CCN(Cc3ccccc3)CC1)C2 (stereo not drawn) [DONEPEZIL] |  |  |  |  |  |  |  |  |  |  |  |  | Non-Toxic
 |  | C#CCNCCc1cn(-c2cc(NC(=S)NCC)ncn2)cn1 |  | 3.24 ×10⁻⁶ cm/s | 8.73% | 6.64 | < 4.40 | > 175 | < 4.30 | 54.2% | < 4.30 | 19.2% | 1.27 |  | 
 |  | C#CCN(Cc1ccccc1)Cc1cn(-c2cc(NC(=S)NCC)ncn2)cn1 |  |  | 9.28% | 6.23 | < 4.40 | > 68 | < 4.30 | 17.8% | < 4.30 | 18.4% |  |  | 
 |  | C#CCN1CCN(Cc2cn(-c3cc(NC(=S)NCC)ncn3)cn2)CC1 |  |  | 7.3% | 6.32 | < 4.40 | > 83 | < 4.30 | 9.22% | < 4.30 | 13.3% | 1.03 |  | 
